High-throughput results deposited in PubChem BioAssay by The Scripps Research Institute Molecular Screening Center.
LEDGF integ inh: blocks HIV-1 LEDGF/p75-dependent DNA integration | TR-FRET IN-LEDGF/p75 DNA integration, Eu/Cy5 | inhibition, % at 3.7 µM | actives 0.64% (n = 370,000);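 active = inhibition above the screen-wide mean plus 3 SD, cut at about 13% in these data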;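 also: signal is the Cy5 over europium emission ratio at 671 and 618 nm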
MBD2 inh: MBD2-methylated oligo binding inhibition; Q9UBB5; TR-FRET, MBD2 binding to methylated oligonucleotide; inhibition, % at 4.4 µM; actives 0.31% (n = 370,000); AID 686964; in the data active = inhibition above about 13%
TDP2 absorb: TDP2 (human) inhibition, absorbance primary screen. recombinant TDP2, T5PNP hydrolysis, p-nitrophenol absorbance 415 nm. inhibition, % at 12.8 µM. actives 0.34% (n = 370,000);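 active = inhibition above the mean of all tested compounds plus 3 SD, set per campaign, cut at about 25% in these data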
Target sequence (O95551 whole entry, looked up): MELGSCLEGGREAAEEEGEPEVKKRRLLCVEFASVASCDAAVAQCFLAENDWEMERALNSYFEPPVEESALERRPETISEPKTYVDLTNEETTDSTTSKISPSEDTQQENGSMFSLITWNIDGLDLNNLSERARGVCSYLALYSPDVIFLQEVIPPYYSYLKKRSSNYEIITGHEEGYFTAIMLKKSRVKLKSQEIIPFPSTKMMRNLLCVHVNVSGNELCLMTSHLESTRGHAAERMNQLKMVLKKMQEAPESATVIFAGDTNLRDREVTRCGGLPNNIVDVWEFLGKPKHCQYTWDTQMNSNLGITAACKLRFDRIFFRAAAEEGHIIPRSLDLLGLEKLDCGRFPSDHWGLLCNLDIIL
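Test system: human TDP2 enzyme; Input: 120 nM TDP2 per well; Buffer or medium: Mg2+-containing Tris-HCl buffer, pH 7.5; Reagent: 5 mM T5PNP; Dosing: 12.8 µM single point, 1% DMSO; Incubation: reaction 2 h, 37 °C; Detection: p-Nitrophenol epi absorbance; Read-out: % inhibition relative to enzyme-containing and enzyme-free wells; Replicates: single well per compound.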
UHRF1 MBD2 ctr: UHRF1 methyl-DNA binding inhibition. UHRF1 binding to methylated oligo, TR-FRET. Q96T88. inhibition, % at 4.4 µM. actives 0.75% (n = 370,000); in the data active = inhibition above about 21%;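 also: UHRF1 SRA domain binding a hemimethylated CpG hairpin DNA probe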
Large screens that a line does not name were inactive. In the library only some 1.6% were active in any assay of this set; here they are far more common.

Cc1ccc(OCCOc2c(Cl)cc(Cl)cc2Cl)c([N+](=O)[O-])n1	none
CCc1c(-c2ccccc2F)ncn1CCc1ccccc1OC	none
C[N+]1=C(N)N[C@@]2(C=C3CCCCC3n3c(=O)n(-c4ccccc4)c(=O)n32)C1 (stereo partly drawn)	none
COc1ccc(C(c2c(C)[nH][nH]c2=O)c2c(C)[nH][nH]c2=O)cc1Br	none
CCNC(=O)NC(=O)C(C)OC(=O)C(C)(C)Oc1ccc(Cl)cc1 (stereo not drawn)	UHRF1 MBD2 ctr 26
Cc1cc(C(=O)NNC(=O)/C=C/c2ccco2)c(C)o1	LEDGF integ inh 53, UHRF1 MBD2 ctr 29
COc1ccc(Cl)cc1C(=O)NCCN(C)C	none
CN(C)CCNC(=O)c1ccccc1-c1ccccc1	none
CCN(CC)C(=O)CC[C@@H]1CC[C@]2(CCCN(S(C)(=O)=O)C2)O1	none
CCNC(=S)NNC(=O)CSc1nnc(SCc2cccc3ccccc23)s1	none
Cn1c(N)c(-c2nc3cccnc3n2C)sc1=S	UHRF1 MBD2 ctr 24
CCOC(=O)[C@]12CCCC3=C1N(CCC3)C(=O)[C@@H](CC(=O)NCCCN1CCCC1=O)C2	none
COc1cccc(NC(=S)N(CCN(C)C)Cc2cccs2)c1	UHRF1 MBD2 ctr 21
Cc1ccc(-c2nnc(SCC(=O)Nc3ccc(F)cc3F)n2Cc2ccco2)cc1	none
CCOC(=O)C(Cc1ccc(OC)c([N+](=O)[O-])c1)NC(=O)CCC(=O)Nc1ccc(OC)cc1 (stereo not drawn)	UHRF1 MBD2 ctr 28
COC(=O)[C@]12C[C@H](CC(=O)NCc3ccccc3)C(=O)N(CCC3=CCCCC3)C1=C[C@H](COCc1ccccc1)O[C@@H]2C	none
Cc1oc2c(c(C)cc3oc(=O)c(CC(=O)NCC(=O)NCC(=O)NCC(C)O)c(C)c32)c1C (stereo not drawn)	UHRF1 MBD2 ctr 65
Cc1ccc(OCc2ccc(C(=O)Nc3ccc(C(N)=O)cc3)o2)c([N+](=O)[O-])c1	UHRF1 MBD2 ctr 34
CCOc1ccccc1C1C(C(=O)Nc2ccccc2OC)=C(C)Nc2nc(CCCO)nn21 (stereo not drawn)	UHRF1 MBD2 ctr 22
O=C(c1cccc(S(=O)(=O)N2CCOCC2)c1)N1CCCCCC1	UHRF1 MBD2 ctr 40
O=C1Nc2ccccc2Nc2ccccc21	UHRF1 MBD2 ctr 23
Cc1cc(C(=O)OCC(=O)Nc2cccc(S(N)(=O)=O)c2)c2ccccc2n1	UHRF1 MBD2 ctr 23
COC(=O)[C@H](CC(C)C)N(CCCc1cn(Cc2ccc(C)cc2)nn1)S(=O)(=O)c1ccccc1Br	none
CC(=O)N1N=C(c2ccco2)CC1c1ccc(Cl)o1 (stereo not drawn)	UHRF1 MBD2 ctr 33
CCCCCc1nnc(NC(=O)c2ccc3nc[nH]c3c2)s1	UHRF1 MBD2 ctr 57
CCOc1ccc2[nH]c3c(NCCc4ccc(OC)c(OC)c4)ncnc3c2c1	UHRF1 MBD2 ctr 45
O=C(CCc1ccccc1)N[C@@H]1c2ccccc2CC[C@H]1OCc1ccccc1	UHRF1 MBD2 ctr 23
Cc1cccc(NC(=O)Nc2nc3ncccn3c2-c2ccccc2)c1	none
COc1ccc2c(c1)CN1CN(C3CCCC3)S(=O)(=O)CC21 (stereo not drawn)	none
CCOC(=O)[C@@]12CN(C(=O)OC(C)(C)C)CC=C1N(Cc1ccc(OC)cc1)C(=O)[C@H]2CC(=O)NCCCN1CCCC1=O	none
O=C(OCc1cn(Cc2cccc(F)c2F)nn1)N1CCCC1	none
C[C@@H]1C=CCCO[C@]12C(=O)N(Cc1ccccc1C(F)(F)F)c1cccc(Br)c12	none
CCCNC(=O)OC1CC2CC1[C@H]1CCCCN1C2=O (stereo partly drawn)	UHRF1 MBD2 ctr 23
Cc1cnc(C(=O)N2CCc3c([nH]c4ccccc34)C2c2ccc(F)cc2)cn1 (stereo not drawn)	UHRF1 MBD2 ctr 21
N#C/C(=N/Nc1ccc(OC(F)(F)F)cc1)C(N)=S	UHRF1 MBD2 ctr 31
Cc1cc(C(=O)OCC(=O)NCCc2ccc(S(N)(=O)=O)cc2)c2ccccc2n1	none
Cc1ccc(OCc2ccc(C(=O)Nc3cc(C)on3)o2)c([N+](=O)[O-])c1	none
COc1cccc(CC(=O)OCC(=O)NC2(C#N)CCCCC2)c1	UHRF1 MBD2 ctr 46
Cc1cc(C)cc(NC(=O)N2CCN(Cc3nc4ccccc4c(=O)[nH]3)CC2)c1	none
COCc1cc(N2CCN(C(=O)OC(C)(C)C)C[C@@H]2C)ccc1N1CCN(Cc2ccccc2)[C@@H](C)C1	none
CC1=C(C(=O)N(C)C)CC(CC(=O)NC(c2ccccc2)c2ccccc2)C(=O)N1Cc1ccccc1 (stereo not drawn)	none
CC(=O)N1CCN(c2ccc(NCc3ccc(F)cc3)cc2)CC1	none
COC(=O)C1CN(Cc2cn(Cc3ccccc3)nn2)CCS(=O)(=O)N1Cc1ccccc1 (stereo not drawn)	UHRF1 MBD2 ctr 28
CCC(=O)Nc1nnc(S(=O)(=O)N(C)Cc2ccco2)s1	UHRF1 MBD2 ctr 21
CN1CC(=O)N2[C@@H](C[C@]3(c4c[nH]c5ccccc45)c4ccccc4N(S(=O)(=O)c4ccccc4)[C@H]23)C1=O	none
COC1C=CC(CNC(=O)c2cc3c(=O)n4cccc(C)c4nc3n2C)(OC)O1 (stereo not drawn)	UHRF1 MBD2 ctr 69
CCCCOc1ccc(CSCCNC(=S)Nc2ccccc2)cc1	none
CC1CN(C(=O)c2ccccc2Oc2ccccc2)CC(C)O1 (stereo not drawn)	UHRF1 MBD2 ctr 33
COC(=O)C1=C(C)N(C)C(=NCC2CC2)NC1c1cccc(Cl)c1 (stereo not drawn)	none
CCCCOc1ccc(C(=O)NC2CCCCN(Cc3ccccc3C)C2=O)cc1 (stereo not drawn)	none
N#C/C(=C\c1ccccc1[N+](=O)[O-])C(=O)NCc1ccccc1	UHRF1 MBD2 ctr 25
Cc1nc(C)c(CCNC(=O)c2ccccc2Br)s1	UHRF1 MBD2 ctr 21
N=c1n(CC(=O)c2cccs2)c2ccccc2n1Cc1ccccc1	UHRF1 MBD2 ctr 25
CC1=NN(c2ccccc2C)C(=O)C1	TDP2 absorb 51
CC(C)NC(=O)N(C)C[C@H]1OCCCC[C@H](C)Oc2ccc(NS(=O)(=O)c3ccccc3)cc2C(=O)N([C@H](C)CO)C[C@H]1C	UHRF1 MBD2 ctr 22
CCC1CCCCN1C(=O)c1ccc2nc(Cc3ccc(OC)cc3)oc2c1 (stereo not drawn)	none
O=C(CCCN1CC=C(n2c(=O)[nH]c3ccccc32)CC1)c1ccc(F)cc1	UHRF1 MBD2 ctr 23
O=C(Cc1cccs1)N(CC1CCCO1)C1(C(=O)NC2CCCC2)CCCCC1 (stereo not drawn)	none
CCOC(=O)c1c(C)n(C)c2ccc(OC)c(NC(=O)CN3CCCCC3)c12	none
Cc1cc(C)cc(N(CC(=O)NC2CCC(C)CC2)S(=O)(=O)c2ccc(C)c(C)c2)c1 (stereo not drawn)	none
CC(OC(=O)c1nn(C)c(=O)c2ccccc12)C(=O)NC1CCCCC1C (stereo not drawn)	UHRF1 MBD2 ctr 26
S=C(Nc1ccccc1Br)OCCN1CCCC12CCC(c1ccccc1)CC2 (stereo not drawn)	none
